An excerpt weighted towards active compounds, which were near 3.3% of everything screened.
PRMT1 FP inh = PRMT1 (human) inhibition, primary screen; Q99873; AID 652257; recombinant PRMT1, activity-based probe fluorescence polarization; 1.3% of 370,000 active; inhibition, % at 2.79 µM;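 active = inhibition above about 21% made by adding two undisclosed values, limit read from the data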
MBD2 inh = blocks human MBD2 binding to methylated DNA; Q9UBB5; TR-FRET, MBD2 binding to methylated oligonucleotide; inhibition, % at 4.4 µM; 0.31% of 370,000 active; AID 686964; in the data active = inhibition above about 13%
UHRF1 binding = UHRF1 methyl-DNA binding inhibition; Q96T88; inhibition, % at 4.4 µM; UHRF1 binding to methylated oligo, TR-FRET; 0.75% of 370,000 active; in the data active = inhibition above about 21%;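 also: UHRF1 SRA domain binding a hemimethylated CpG hairpin DNA probe; 0% = median of test compound wells and 100% = reference inhibitor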
SIAE inh = human SIAE inhibition, primary screen; 0.69% of 370,000 active; inhibition, % at 9.66 µM; SIAE FP-Rh probe binding, fluorescence polarization; Q9HAT2; AID 1053197;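 active = inhibition above a cutoff: mean of compounds within the control limits plus 3 SD of those, cut at about 17% in these data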;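 also: 0% = plate median of compound wells and 100% = probe without SIAE protein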
TDP2 absorb = blocks human TDP2 phosphodiesterase activity | AID 720702 | 0.34% of 370,000 active | O95551 | recombinant TDP2, T5PNP hydrolysis, p-nitrophenol absorbance 415 nm | inhibition, % at 12.8 µM;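 active = inhibition above the mean of all tested compounds plus 3 SD, set per campaign, cut at about 25% in these data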;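 also: 0% = DMSO with enzyme and 100% = buffer with substrate but no TDP2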
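Read-out basis: percent inhibition. System: recombinant human TDP2. Buffer or medium: Mg2+-containing Tris-HCl buffer, pH 7.5. Repeats: single replicate. Timing: reaction 2 h, 37 °C. Benchmarks: high control without enzyme, low control DMSO plus TDP2. Probe or stimulus: 5 mM T5PNP. Doses: 12.8 µM only. Measured by: epi absorbance of p-nitrophenol freed from T5PNP by hydrolysis.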
LEDGF integ inh = blocks HIV-1 LEDGF/p75-dependent DNA integration. AID 743269. 0.64% of 370,000 active. TR-FRET IN-LEDGF/p75 DNA integration, Eu/Cy5. inhibition, % at 3.7 µM;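 active = inhibition above the screen-wide mean plus 3 SD, cut at about 13% in these data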;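 also: signal is the Cy5 over europium emission ratio at 671 and 618 nm; 0% = plate median of compound wells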
SIAE inh conf = confirmation of human SIAE inhibitors; inhibition, % at 9.66 µM; shares compounds with SIAE inh; AID 1117263; 13% of 2,300 active; SIAE FP-Rh activity-based probe, fluorescence polarization;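 active = mean inhibition of the replicates above the hit cutoff set in the primary screen, cut at about 17% in these data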;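 also: 0% = SIAE with DMSO and probe and 100% = probe without SIAE; inhibitors lower polarization as more probe stays unbound to SIAE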
* = called active by the depositor; x = no result shown.

SMILES	PRMT1 FP inh	MBD2 inh	UHRF1 binding	SIAE inh	TDP2 absorb	LEDGF integ inh	SIAE inh conf
O=C(Cc1ccc(F)cc1)Nc1cc(S(=O)(=O)N2CCOCC2)ccc1N1CCCCC1	-6	-3	0	1	7	4	x
COc1cc(/C=N/Nc2nc(-c3ccc(S(=O)(=O)N(C)C)cc3)cs2)ccc1O	0	-1	-3	17*	12	-3	8
CCn1c2ccccc2c2cc(NC(=O)COC(=O)c3ccc(O)cc3)ccc21	-2	-2	-3	17*	15	4	-10
O=C(Nc1cccc(Br)c1)OC1CC2CC1[C@H]1CCCCN1[C@H]2Cc1ccccc1 (stereo partly drawn)	-3	3	-1	-3	0	3	x
CC(C)/C=N/Nc1nc(-c2ccc(Br)cc2)cs1	1	1	-2	18*	9	-2	2
O=C(CSc1nnc(-c2ccc(Cl)cc2)n1-c1ccccc1)Nc1ccc(Oc2ccccc2)cc1	4	1	3	-1	2	3	x
COc1ccc(/C=C/C(=O)Nc2ccc(N3CCOCC3)cc2)cc1	-1	0	3	-2	8	-1	x
